Data set [1] deals with T1, P-glycoprotein (ABCB1) (Homo sapiens, UniProt P08183). Nature of the data set: Inhibition of P-glycoprotein mediated Rhodamine-123 efflux in human NCI/ADR-RES cells assessed as increase in intracellular fluorescence at 10 uM incubated for 24 hrs relative to control. The class given is cell-based. The conditions noted are these: probe Rhodamine-123. Put shortly:
(§1)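 NCI/ADR-RES cells in RPMI with 10 % FCS, seeded 24 h before the assay. […] Washed three times, lysed in Tris/SDS, fluorescence read (ex 507/em 528 nm). Cyclosporin A as positive control.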

A further data set has as its target Cholinesterase (Equus caballus, UniProt P81908). Nature of the data set: Inhibition of equine serum BuChE using Acetyl and butyrylthiocholine iodide as substrate preincubated for 5 mins followed by substrate addition and measured every min for 10 mins by Ellman's method. Background: DTNB colorimetry detects thiols as they appear.
Data set [2] in a line: Oral bioavailability in Wistar rat at 1 to 9 mg/kg. The note with it: in vivo, dose 1-9 mg/kg. The class given is ADME, organism-based. Put shortly: (§2)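 Oral doses of 1, 3 and 9 mg/kg alongside iv and ip dosing, in 0.9 % saline, n = 3 per dose. Terminal plasma under isoflurane at six time points, UHPLC–MS/MS quantification. Bioavailability from non-compartmental AUCs, with the methods giving F = (AUCpo/AUCip) × (Doseip/Dosepo).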

Data set [3] can be described thus: Oral bioavailability in C57BL6 mouse at 1 to 9 mg/kg. Format: ADME, organism-based. The note with it: in vivo, dose 1-9 mg/kg. In short, it runs like this: as §2
Data set [4] is described as follows: Mutagenicity in Salmonella typhimurium TA97a by Ames test. The note with it: salmonella enterica subsp. enterica serovar typhimurium. Format: toxicity. Put shortly: (§3)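 Semi-quantitative spot test with S. typhimurium TA97a, TA98, TA100 and TA102, with and without S9 mix.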
A general note: The Ames test uses bacterial strains that need an amino acid and regain growth without it when mutated back.

Data set [5] is described as follows: Cytotoxicity against human MRC5 cells assessed as growth inhibition at 1 uM incubated for 72 hrs by MTS assay relative to control. The class given is toxicity, cell-based. The conditions noted are these: read-out: Activity. In short, it runs like this:
(§4)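 MRC5-SV2 cells in D-MEM with 10 % FCS, treated 24 h after plating with compound from DMSO stock (DMSO 1 % final). After 72 h, MTS added for 3 h at 37 °C and absorbance read at 490 nm. Growth inhibition = (1 − OD treated/OD control) × 100, triplicate experiments.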

Data set [6] concerns the target T2, 5-hydroxytryptamine receptor 4 (Homo sapiens, UniProt Q13639). The data set can be described thus: Partial agonist activity at human recombinant 5HT4 receptor at 1 x 10^-8M incubated for 60 mins. The class given is functional.
Data set [7] can be described thus: Cytotoxicity against human MRC5 cells assessed as growth inhibition at 10 uM incubated for 72 hrs by MTS assay relative to control. The class given is toxicity, cell-based. The note with it: read-out: Activity. In short, it runs like this: as §4
For orientation: Tetrazolium assays rely on reduction of a dye to a coloured formazan, in cell work by metabolically active cells.

The nature of data set [8]: Thermodynamic solubility of compound at pH 7.4 by classical shake-flask method. The class given is physicochemical. The conditions noted are these: buffer, read-out: Therm_solubility. In short, it runs like this: (§5)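 Shake-flask thermodynamic solubility (OECD 105, miniaturized). 1 mg of solid added to 4 mL of water or potassium phosphate buffer at pH 7.4 or 12 (n = 3), sonicated and shaken horizontally at room temperature for 48 h. After centrifugation, supernatant was mixed 1:1 with acetonitrile/DMSO and quantified by UV at 326 nm against a four-point calibration curve.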

The nature of data set [9]: Thermodynamic solubility of compound by classical shake-flask method. Format: physicochemical. The note with it: read-out: Therm_solubility. In short, it runs like this:
as §5

For data set [10], the target named is T1, P-glycoprotein (ABCB1). Nature of the data set: Inhibition of P-glycoprotein mediated Rhodamine-123 efflux in human NCI/ADR-RES cells assessed as increase in intracellular fluorescence at 1 uM incubated for 24 hrs relative to control. Format: cell-based. The conditions noted are these: probe Rhodamine-123. Put shortly: as §1
Data set [11] is described as follows: Intrinsic solubility of the compound at pH 12 by classical shake-flask method. Format: physicochemical. The conditions noted are these: buffer. Put shortly: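 Shake-flask method: 1 mg compound in 4 mL pH 12 phosphate buffer with KCl, n = 3. Sonicated, shaken at room temperature for 48 h, centrifuged. Supernatant mixed 1:1 with acetonitrile/DMSO (99:1) and quantified by UV at 326 nm against a four-point calibration curve.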

Data set [12] is described as follows: AUC in C57BL6 mouse at 3 mg/kg, ip. Format: ADME, organism-based. The conditions noted are these: in vivo. In short, it runs like this:
(§6)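 Single ip dose in 0.9 % saline (10 mL/kg mouse, 2 mL/kg rat), n = 3 per dose. CSF from cisterna magna and cardiac-puncture blood taken under isoflurane at six time points. Protein precipitation, then UHPLC–MS/MS (LLOQ 1 ng/mL). AUC0–∞ by linear trapezoidal non-compartmental analysis.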

The nature of data set [13]: AUC in Wistar rat at 3 mg/kg, ip. The class given is ADME, organism-based. The note with it: in vivo. Put shortly:
as §6

Data set [14] in a line: Mutagenicity in Salmonella typhimurium TA102 by Ames test. The class given is toxicity. The conditions noted are these: salmonella enterica subsp. enterica serovar typhimurium. Put shortly: as §3
The target of data set [15] is T2, 5-hydroxytryptamine receptor 4. The data set can be described thus: Partial agonist activity at human recombinant 5HT4 receptor expressed in […] cells assessed as cAMP accumulation in presence of serotonin by HTRF analysis. The class given is functional, cell-based. Put shortly:
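COS-7 cells grown in DMEM with 10 % dialyzed FCS and transiently transfected with HA-tagged h5-HT4R, then plated at 16,000 cells/well. At 24 h, cells were exposed for 10 min at 37 °C to 5-HT4 ligands in HEPES-buffered saline containing 0.1 % BSA and 0.1 mM RO-20-1724. Cells were lysed with 0.1 % Triton X-100 and cAMP measured by HTRF.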

The nature of data set [16]: Mutagenicity in Salmonella typhimurium TA100 by Ames test. Format: toxicity. The conditions noted are these: salmonella enterica subsp. enterica serovar typhimurium. Put shortly:
as §3

The nature of data set [17]: Mutagenicity in Salmonella typhimurium TA98 by Ames test. The conditions noted are these: salmonella enterica subsp. enterica serovar typhimurium. Format: toxicity. In short, it runs like this: as §3

Usually IC50 stands for the concentration needed to halve the response being measured. As usually defined, the bioavailability is dose-corrected exposure relative to a reference, in per cent. Read a high bioavailability as much systemic uptake. As usually defined, the Ki is a dissociation constant, usually derived from enzyme kinetics or from competition with a known ligand. As usually defined, the AUC is the area under the concentration-time curve, a measure of exposure. A high value points to high exposure. A word on the EC50: it is the midpoint of the concentration-response curve.

Converted amounts (≈) assume the structure as drawn.

T2 sequence (Q13639 whole entry): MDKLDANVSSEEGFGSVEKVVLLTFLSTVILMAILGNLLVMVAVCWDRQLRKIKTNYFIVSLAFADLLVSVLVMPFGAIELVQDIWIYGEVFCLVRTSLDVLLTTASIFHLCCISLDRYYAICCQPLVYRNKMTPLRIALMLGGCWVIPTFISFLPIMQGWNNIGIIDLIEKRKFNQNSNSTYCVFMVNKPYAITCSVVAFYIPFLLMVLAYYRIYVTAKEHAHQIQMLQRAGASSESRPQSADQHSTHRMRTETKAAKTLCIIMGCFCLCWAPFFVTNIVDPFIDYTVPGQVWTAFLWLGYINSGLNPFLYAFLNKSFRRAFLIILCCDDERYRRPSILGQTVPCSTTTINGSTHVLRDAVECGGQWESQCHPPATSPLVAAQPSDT
T1 sequence (P08183 whole entry): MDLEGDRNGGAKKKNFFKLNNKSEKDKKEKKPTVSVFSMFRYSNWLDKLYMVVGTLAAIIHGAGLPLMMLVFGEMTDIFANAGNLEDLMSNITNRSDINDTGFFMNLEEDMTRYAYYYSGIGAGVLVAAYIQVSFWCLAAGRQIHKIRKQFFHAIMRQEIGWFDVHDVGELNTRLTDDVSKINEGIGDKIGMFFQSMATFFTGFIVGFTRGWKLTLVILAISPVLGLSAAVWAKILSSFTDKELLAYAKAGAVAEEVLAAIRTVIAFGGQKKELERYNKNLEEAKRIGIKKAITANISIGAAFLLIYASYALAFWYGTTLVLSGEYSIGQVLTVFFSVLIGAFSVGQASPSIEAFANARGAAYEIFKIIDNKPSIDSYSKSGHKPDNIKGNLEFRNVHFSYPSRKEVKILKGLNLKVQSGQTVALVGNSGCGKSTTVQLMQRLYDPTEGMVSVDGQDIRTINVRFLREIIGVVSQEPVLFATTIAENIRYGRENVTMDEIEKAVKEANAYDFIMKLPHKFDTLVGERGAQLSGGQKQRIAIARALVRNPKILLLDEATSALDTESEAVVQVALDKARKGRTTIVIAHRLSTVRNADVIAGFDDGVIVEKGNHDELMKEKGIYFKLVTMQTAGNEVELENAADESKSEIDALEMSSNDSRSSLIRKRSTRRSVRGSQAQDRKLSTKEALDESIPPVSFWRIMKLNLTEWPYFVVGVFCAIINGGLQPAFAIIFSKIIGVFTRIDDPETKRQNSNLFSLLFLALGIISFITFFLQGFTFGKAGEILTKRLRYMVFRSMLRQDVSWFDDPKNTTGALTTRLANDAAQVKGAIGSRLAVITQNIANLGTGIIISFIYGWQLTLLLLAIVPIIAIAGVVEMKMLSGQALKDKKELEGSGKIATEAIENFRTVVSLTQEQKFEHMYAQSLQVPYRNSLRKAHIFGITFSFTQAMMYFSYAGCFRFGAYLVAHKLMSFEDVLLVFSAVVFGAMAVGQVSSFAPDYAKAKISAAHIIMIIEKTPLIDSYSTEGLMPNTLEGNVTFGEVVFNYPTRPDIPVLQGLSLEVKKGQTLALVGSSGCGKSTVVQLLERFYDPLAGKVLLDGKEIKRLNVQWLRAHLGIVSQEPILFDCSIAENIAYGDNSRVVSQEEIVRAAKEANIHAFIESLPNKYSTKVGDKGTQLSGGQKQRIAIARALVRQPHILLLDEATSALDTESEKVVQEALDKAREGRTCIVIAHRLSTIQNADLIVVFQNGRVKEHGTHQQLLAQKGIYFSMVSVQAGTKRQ
Cholinesterase, sequence (P81908 whole entry): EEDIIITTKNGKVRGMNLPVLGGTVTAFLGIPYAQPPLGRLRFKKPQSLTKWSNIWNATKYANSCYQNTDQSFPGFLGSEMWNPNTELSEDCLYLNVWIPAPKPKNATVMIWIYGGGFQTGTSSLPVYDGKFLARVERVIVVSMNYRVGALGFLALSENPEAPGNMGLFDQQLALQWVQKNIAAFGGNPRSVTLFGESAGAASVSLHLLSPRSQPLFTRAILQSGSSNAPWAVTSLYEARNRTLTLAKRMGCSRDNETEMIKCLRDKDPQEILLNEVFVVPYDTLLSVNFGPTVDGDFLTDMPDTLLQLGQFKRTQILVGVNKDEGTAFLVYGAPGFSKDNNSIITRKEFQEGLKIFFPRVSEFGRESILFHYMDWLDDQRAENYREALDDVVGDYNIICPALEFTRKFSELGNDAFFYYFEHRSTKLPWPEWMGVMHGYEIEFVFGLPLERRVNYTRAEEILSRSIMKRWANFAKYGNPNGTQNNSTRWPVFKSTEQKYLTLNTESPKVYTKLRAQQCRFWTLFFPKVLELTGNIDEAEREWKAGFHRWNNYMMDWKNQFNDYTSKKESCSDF

`COc1cc(N)c(F)cc1C(=O)CCC1CCN(CC2CCCCC2)CC1`: the inhibition at 24 h, 10 µM on P-glycoprotein (ABCB1) [1] stood at 111%. Moreover, the IC50 against Cholinesterase turned out to be 6200 nM. In addition, the bioavailability in data set [2] amounted to 3.6%; in data set [3], 12.4%. In addition, the Activity entry in [4], in [14], in [16] and in [17] was “Non-toxic” throughout. Besides, in [5], the inhibition at 72 h, 1 µM was 0%. Also, the Ki in [6] was determined as 9.6 nM. In [7], the inhibition at 72 h, 10 µM turned out to be 0%. The solubility thermodynamic in data set [8] worked out at 104 µM (≈ 39.2 µg/mL); in data set [9] it was 444 µM (≈ 167 µg/mL); in [11], 2 µM (≈ 0.753 µg/mL). The inhibition at 24 h, 1 µM at P-glycoprotein (ABCB1) [10] was found to be 125%. Moreover, the AUC came out at 7.66 ng·h/mL in data set [12] and 9.26 ng·h/mL in [13]. Further, the EC50 in [15] came out at 1.3 nM.

The record behind these values is ChEMBL document CHEMBL6092210, “Synthesis, in vitro and in vivo biological evaluation of novel dual compounds targeting both acetylcholinesterase and serotonergic 5-HT4 receptors with potential interest in the treatment of Alzheimer's disease” (Eur J Med Chem, 2024).
